Where two headings read alike, the source gives them in different places.
What was measured:
Assay type in all cases: cell-based
P. falciparum 3D7 = test: [3H]-hypoxanthine incorporation growth inhibition assay, P. falciparum 3D7; conditions: for IC50: mean ± SD
[1] = system: P. falciparum 3D7 parasites; test: Isopentenyl pyrophosphate; conditions: for rescue of growth inhibitory activity by IPP supplementation: 96 h assay, 200 μM IPP; for IC50: Plasmodium falciparum, 3D7, 96 h
Summary of the method: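 3D7 ring stages, sorbitol-synchronised, in O+ erythrocytes (0.1% parasitaemia, 2% haematocrit). Two identical 96 h assays ran in parallel, one with and one without 200 μM IPP. At ~72 h medium was replaced with fresh medium containing [3H]-hypoxanthine, incubated 24 h more, frozen, harvested and counted. Clindamycin was the positive control. IC50 by log-linear interpolation; triplicate wells, ≥3 independent experiments; unpaired t-test.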

P. falciparum C2B = conditions: 48 h, 72 h and 96 h assays (all time points)
Summary of the method: (§1)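 Sorbitol-synchronised ring stages in O+ erythrocytes, run as 48 h (1% parasitaemia, 1% haematocrit, label at start), 72 h (0.25%, 2.5%, label ~48 h) or 96 h (0.1%, 2%, medium change plus label ~72 h). Read-out was [3H]-hypoxanthine incorporation by scintillation. IC50 by log-linear interpolation against 0.5% DMSO; triplicate wells, ≥2 independent assays. RI = resistant-line IC50/3D7 IC50. Controls: chloroquine (Dd2), atovaquone (C2B), cycloguanil (FCR3).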

[2] = system: human embryonic kidney (Hek293) cells; test: Human cell cytotoxicity assay, HEK293; conditions: HEK293, read-out: HEK293 IC50
Summary of the method: (§2)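 NFF and HEK293 cells were grown in RPMI 1640 with 10% FCS and 1% streptomycin at 37 °C and 5% CO2. Exposure was 72 h. Growth inhibition was taken against matched DMSO controls. IC50 came from log-linear interpolation, as the mean ± SD of three independent experiments, each in triplicate.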

P. falciparum Dd2 = system: P. falciparum Dd2
Summary of the method: as §1

[3] = system: Neonatal foreskin fibroblast (NFF) cells; test: Human cell cytotoxicity assay, NFF; conditions: read-out: NFF IC50
Summary of the method: as §2

[4] = Plasmodium falciparum, 3D7, 48 h, read-out: P. falciparum 3D7 IC50, 48 h, 48 h assay (fast action)
[5] = Plasmodium falciparum, 3D7, 72 h, read-out: P. falciparum 3D7 IC50, 72 h, 72 h assay
[6] = Plasmodium falciparum, 3D7, 96 h, read-out: P. falciparum 3D7 IC50, 96 h, 96 h assay (slow action)

Row | Structure (SMILES) | IC50 (P. falciparum 3D7; [4]) | IC50 (P. falciparum 3D7; [5]) | IC50 (P. falciparum 3D7; [6]) | rescue of growth inhibitory activity by IPP supplementation [1] | IC50 ([1]; read-out: P. falciparum 3D7 IC50, +IPP) | IC50 ([1]; read-out: P. falciparum 3D7 IC50, -IPP) | Resistance Index (RI), C2B versus 3D7, text summary (P. falciparum C2B) | fold less active than himbeline (P. falciparum 3D7; 96 h assays, 3D7) | IC50 (P. falciparum 3D7; read-out: P. falciparum 3D7 IC50, 96 h, 96 h assay (slow action)) | IC50 [2] | RI (Dd2 IC50/3D7 IC50), 48h (P. falciparum Dd2; 48 h assay) | RI (Dd2 IC50/3D7 IC50), 72h (P. falciparum Dd2; 72 h assay) | RI (Dd2 IC50/3D7 IC50), 96h (P. falciparum Dd2; 96 h assay) | PfSI, Selectivity Index (mammalian cell IC50/P. falciparum IC50) (P. falciparum 3D7; NFF or HEK293 IC50 / P. falciparum 3D7 72 h IC50) | IC50 [3]
1 | CCC[C@@H]1C[C@@H](C(=O)N[C@@H]([C@H]2O[C@H](SC)[C@H](O)[C@@H](O)[C@H]2O)[C@H](C)Cl)N(C)C1 [Clindamycin, clindamycin] | > 50000 nM | 9 ± 2 nM | 5 ± 2 nM | rescued | > 500 nM | 4 ± 1 nM | – | – | – | – | – | – | – | – | –
2 | O=C1C(O)=C([C@H]2CC[C@H](c3ccc(Cl)cc3)CC2)C(=O)c2ccccc21 [ATQ, atovaquone] | – | – | – | – | – | – | > 2000 | – | – | – | – | – | – | – | –
3 | CCOC(=O)N[C@@H]1CC[C@@H]2[C@@H](C1)C[C@H]1C(=O)O[C@H](C)[C@H]1[C@H]2/C=C/c1ccc(-c2cccc(F)c2)cn1 [Vorapaxar] | 11200 ± 3000 nM | 3930 ± 1070 nM | 3500 nM | – | – | – | – | ~ 6 fold | 3520 ± 250 nM | – | – | – | – | – | –
4 | CCN(CC)CCCC(C)Nc1ccnc2cc(Cl)ccc12 (stereo not shown) [Chloroquine] | 8 ± 2 nM | 6 ± 4 nM | 4 ± 2 nM | not rescued | – | – | – | – | – | 27300 ± 13300 nM | 3 | 3 | 7 | 4555–5896 | 35400 ± 3600 nM
